From ChEMBL document CHEMBL1131450, “Synthesis and antitumor evaluation of 2,5-disubstituted-indazolo[4, 3-gh]isoquinolin-6(2H)-ones (9-aza-anthrapyrazoles)” (J Med Chem, 1998)
≈ marks a conversion by molar mass, not a printed value.

Columns and labels:
LoVo/Dx (Homo sapiens) = experiment: cells
P388 [1] = experiment: In vivo antitumor activity was measured on systemic P388 murine leukemia cells. Optimal dose 90 mg/kg/day.; type: functional, Mus musculus
Summary of the method: (§1)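 CD2F1 male mice given 10⁶ P388 leukemia cells iv (day 0); drug given iv on days 1, 4 and 7. Survival expressed as T/C% = median survival time of treated / median survival of controls × 100, reported at optimal dose (mg/kg/day) or maximum tested dose.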

LoVo [2] = experiment: Resistance index measured as the ratio of IC50 of LoVo/Dx cell line to that of LoVo cell line.; type: functional, Homo sapiens
MX1 [3] = experiment: In vivo antitumor activity was measured on MX-1 human mammary carcinoma cells. TWI%=tumor weight inhibition. Optimal dose 120 mg/kg/day.; type: functional
LoVo [4] = experiment: In vitro cytotoxicity on human colon adenocarcinoma (LoVo ) tumor cell line.; type: functional, cell-based
P388 [5] = experiment: In vivo antitumor activity was measured on systemic P388 murine leukemia cells. Optimal dose 40 mg/kg/day.; type: functional, Mus musculus; conditions: in the assay text read “6 mg/kg/day” for “40 mg/kg/day”
Summary of the method: as §1

P388 [6] = experiment: In vivo antitumor activity was measured on systemic P388 murine leukemia cells. Optimal dose 9 mg/kg/day.; type: functional, Mus musculus
Summary of the method: as §1

MX1 [7] = experiment: In vivo antitumor activity was measured on MX-1 human mammary carcinoma cells. TWI%=tumor weight inhibition. Optimal dose 11 mg/kg/day.; type: functional
P388 [8] = experiment: In vivo antitumor activity was measured on systemic P388 murine leukemia cells. Optimal dose 2 mg/kg/day.; type: functional, Mus musculus
Summary of the method: as §1

MX1 [9] = experiment: In vivo antitumor activity was measured on MX-1 human mammary carcinoma cells. TWI%=tumor weight inhibition. Optimal dose 4.5 mg/kg/day.; type: functional
MX1 [10] = experiment: Antitumor activity was measured on MX-1 human mammary carcinoma cells. TWI%=tumor weight inhibition. Optimal dose at 13.5 mg/kg/day; type: functional
P388 [11] = experiment: In vivo antitumor activity was measured on systemic P388 murine leukemia cells. Optimal dose at 13.5 mg/kg/day; type: functional, Mus musculus
Summary of the method: as §1

IC50 (LoVo/Dx (Homo sapiens))	Compound	T/C (P388 [1])	RI (LoVo [2])	TWI (MX1 [3])	IC50 (LoVo [4])	T/C (P388 [5])	T/C (P388 [6])	TWI (MX1 [7])	T/C (P388 [8])	TWI (MX1 [9])	TWI (MX1 [10])	T/C (P388 [11])
> 100 µg/mL	O=C1c2ccncc2-c2nn(CCNCCO)c3ccc(NCCO)c1c23	113%	>1.9	49%	53.1 µg/mL (≈ 145 µM)							
15.9 µg/mL (≈ 45.4 µM)	CN(C)CCNc1ccc2c3c(nn2CCN)-c2cnccc2C(=O)c13		53		0.3 µg/mL (≈ 0.856 µM)		231%	80%				
4.3 µg/mL (≈ 12.3 µM)	CN(C)CCn1nc2c3c(c(NCCN)ccc31)C(=O)c1ccncc1-2		27		0.16 µg/mL (≈ 0.457 µM)				213%	87%		

The next lines start with the compound.

Compound	IC50 (LoVo/Dx (Homo sapiens))	T/C (P388 [1])	RI (LoVo [2])	TWI (MX1 [3])	IC50 (LoVo [4])	T/C (P388 [5])	T/C (P388 [6])	TWI (MX1 [7])	T/C (P388 [8])	TWI (MX1 [9])	TWI (MX1 [10])	T/C (P388 [11])
CNCCn1nc2c3c(c(NCCNCCO)ccc31)C(=O)c1ccncc1-2	31.6 µg/mL (≈ 83.1 µM)		109		0.29 µg/mL (≈ 0.762 µM)	181%						
Cl.Cl.O=C1c2c(O)cccc2-c2nn(CCNCCO)c3ccc(NCCNCCO)c1c23	44.5 µg/mL		840		0.053 µg/mL						95%	147%
